Key:
[1] = target: T1, Nuclear receptor subfamily 1 group I member 2 (Homo sapiens, UniProt O75469); assay: Agonist activity at human pregnane X receptor expressed in HGPXR reporter cells; assay type: functional, cell-based
T1 sequence (O75469 whole entry): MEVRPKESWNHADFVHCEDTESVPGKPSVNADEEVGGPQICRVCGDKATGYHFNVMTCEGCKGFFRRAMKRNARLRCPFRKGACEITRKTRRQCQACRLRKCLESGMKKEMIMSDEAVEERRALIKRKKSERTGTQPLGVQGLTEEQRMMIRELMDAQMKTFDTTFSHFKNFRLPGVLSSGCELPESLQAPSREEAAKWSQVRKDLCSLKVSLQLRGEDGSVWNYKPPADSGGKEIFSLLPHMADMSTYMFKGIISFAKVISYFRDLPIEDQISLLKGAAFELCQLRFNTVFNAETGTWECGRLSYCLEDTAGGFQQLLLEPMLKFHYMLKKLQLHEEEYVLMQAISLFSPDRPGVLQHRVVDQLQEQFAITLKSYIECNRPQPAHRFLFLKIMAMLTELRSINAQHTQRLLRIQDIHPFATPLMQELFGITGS

[2] = tested on: Hepatocyte; assay: Induction of […] mRNA expression in human hepatocyte FT268 at 1 uM after 24 hrs by RT-PCR relative to control; assay type: functional
Summary of the method: (§1)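 Primary adult human hepatocytes from lobectomy segments, plated on collagen in Williams' E/Ham's F-12 (1:1) defined medium; 24 h exposure begun 48 h after plating, vehicle DMSO 0.1%. Total RNA extracted with TRIzol, cDNA from 1 µg using random hexamers (42 °C, 60 min). Target mRNA quantified by real-time PCR in duplicates, comparative Ct method. Result given as fold induction over DMSO-treated cells ± standard error.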

[3] = tested on: Hepatocyte; assay: Induction of CYP3A4 mRNA expression in human hepatocyte FT272 at 1 uM after 24 hrs by RT-PCR relative to control; assay type: functional; summary of the method: as §1
[4] = tested on: Hepatocyte; assay: Induction of […] mRNA expression in human hepatocyte FT272 at 1 uM after 24 hrs by RT-PCR relative to control; assay type: functional; summary of the method: as §1
[5] = tested on: Hepatocyte; assay: Induction of CYP3A4 mRNA expression in human hepatocyte FT271 at 1 uM after 24 hrs by RT-PCR relative to control; assay type: functional; summary of the method: as §1
[6] = tested on: Hepatocyte; assay: Induction of […] mRNA expression in human hepatocyte FT271 at 1 uM after 24 hrs by RT-PCR relative to control; assay type: functional; summary of the method: as §1
[7] = tested on: Hepatocyte; assay: Induction of CYP3A4 mRNA expression in human hepatocyte FT269 at 1 uM after 24 hrs by RT-PCR relative to control; assay type: functional; summary of the method: as §1
[8] = tested on: Hepatocyte; assay: Induction of CYP3A4 mRNA expression in human hepatocyte FT268 at 1 uM after 24 hrs by RT-PCR relative to control; assay type: functional; summary of the method: as §1
[9] = tested on: Hepatocyte; assay: Induction of […] mRNA expression in human hepatocyte FT269 at 1 uM after 24 hrs by RT-PCR relative to control; assay type: functional; summary of the method: as §1
[10] = target: T1, Nuclear receptor subfamily 1 group I member 2; assay: Protection of human pregnane X receptor against proteolytic digestion in presence of trypsin

| SMILES | EC50 [1] | also measured |
| --- | --- | --- |
| CCCc1ccc(S(=O)(=O)Nc2ccc3c(c2)ncn3Cc2ccccc2)cc1 | 0.052 µM | – |
| O=S(=O)(Nc1ccc2c(c1)ncn2Cc1ccccc1)c1ccccc1Cl | 0.023 µM | Ratio [2]: 3.02; Ratio [3]: 36.06; Ratio [4]: 11.83; Ratio [5]: 9.97; Ratio [6]: 3.05; Ratio [7]: 17.04; Ratio [8]: 7.23; Ratio [9]: 10.46; EC50 [10]: 0.157 µM |
| Cc1cc(C)cc(S(=O)(=O)Nc2ccc3c(c2)ncn3Cc2ccccc2)c1 | 0.033 µM | – |
| Cc1cc(C)c(S(=O)(=O)Nc2ccc3c(c2)ncn3Cc2ccccc2)c(C)c1 | 0.0015 µM | Ratio [3]: 31.68; Ratio [4]: 7.55; Ratio [5]: 15.58; Ratio [6]: 1.89; EC50 [10]: 0.00805 µM |
| O=C(Cc1cccc2ccccc12)Nc1ccc2c(c1)ncn2Cc1ccccc1 | 0.217 µM | – |
| CCCCCCn1cnc2cc(NS(=O)(=O)c3c(C)c(C)c(C)c(C)c3C)ccc21 | 0.013 µM | – |
| O=S(=O)(Nc1ccc2c(c1)ncn2Cc1ccccc1)c1ccccc1F | 0.101 µM | – |
| O=S(=O)(Cc1ccccc1Cl)Nc1ccc2ncn(Cc3ccccc3)c2c1 | 0.376 µM | – |
| O=S(=O)(Nc1ccc2ncn(Cc3ccccc3)c2c1)c1ccccc1Cl | 0.34 µM | – |
| O=S(=O)(Nc1ccc2c(c1)ncn2Cc1ccccc1)c1ccc(-c2ccccc2)cc1 | 0.388 µM | – |
| Cc1c(C)c(C)c(S(=O)(=O)Nc2ccc3c(c2)ncn3-c2ccc3ccccc3c2)c(C)c1C | 0.055 µM | – |
| O=C(Cc1ccc2ccccc2c1)Nc1ccc2c(c1)ncn2Cc1ccccc1 | > 5 µM | – |
| Cc1ccccc1S(=O)(=O)Nc1ccc2c(c1)ncn2Cc1ccccc1 | 0.045 µM | – |
| CC(c1ccccc1)n1cnc2cc(NS(=O)(=O)Cc3ccccc3Cl)ccc21 (racemic) | 0.049 µM | EC50 [10]: 0.809 µM |
| O=S(=O)(Nc1ccc2c(c1)ncn2Cc1ccccc1)c1ccccc1Br | 0.02 µM | – |
| Cc1c(C)c(C)c(S(=O)(=O)Nc2ccc3c(c2)ncn3Cc2ccccc2)c(C)c1C | 0.0007 µM | Ratio [3]: 32.59; Ratio [4]: 11.41; Ratio [5]: 14.91; Ratio [6]: 4.86; Ratio [7]: 29.02; Ratio [9]: 14.89; EC50 [10]: 0.00804 µM |

| SMILES | EC50 [1] | also measured |
| --- | --- | --- |
| O=S(=O)(Cc1ccccc1Cl)Nc1ccc2c(ccn2Cc2ccccc2)c1 | 0.197 µM | – |
| O=[N+]([O-])c1ccccc1CS(=O)(=O)Nc1ccc2c(c1)ncn2Cc1ccccc1 | 0.428 µM | – |
| O=[N+]([O-])c1ccc(S(=O)(=O)Nc2ccc3c(c2)ncn3Cc2ccccc2)cc1 | 0.336 µM | – |
| CC(C)(C)c1ccc(S(=O)(=O)Nc2ccc3c(c2)ncn3Cc2ccccc2)cc1 | 0.042 µM | – |
| O=C(Cc1ccccc1Cl)Nc1ccc2c(c1)ncn2Cc1ccccc1 | 0.515 µM | – |
| O=C(Nc1ccc2c(c1)ncn2Cc1ccccc1)Nc1cccc2ccccc12 | > 5 µM | – |
| O=S(=O)(Nc1ccc2c(c1)ncn2Cc1ccccc1)c1ccc2ccccc2c1 | 0.051 µM | – |
| CCOP(=O)(OCC)C(=Cc1cc(C(C)(C)C)c(O)c(C(C)(C)C)c1)P(=O)(OCC)OCC | – | Ratio [2]: 3.26; Ratio [3]: 24.01; Ratio [4]: 3.91; Ratio [5]: 11.84; Ratio [6]: 2; Ratio [7]: 10.9; Ratio [8]: 4.02; Ratio [9]: 3.74 |
| O=S(=O)(Cc1ccccc1Cl)Nc1ccc2c(c1)ncn2Cc1ccccc1 | 0.176 µM | – |
| CCCCCCn1cnc2cc(NS(=O)(=O)c3ccccc3Cl)ccc21 | 0.055 µM | – |
| O=C(Nc1ccc2c(c1)ncn2Cc1ccccc1)Nc1ccccc1Cl | 1.48 µM | – |
| O=S(=O)(Nc1ccc2c(c1)ncn2Cc1ccccc1)c1cccc2ccccc12 | 0.02 µM | – |
| O=[N+]([O-])c1ccccc1S(=O)(=O)Nc1ccc2c(c1)ncn2Cc1ccccc1 | 0.271 µM | – |
| O=S(=O)(Nc1ccc2c(c1)ncn2-c1ccc2ccccc2c1)c1ccccc1Cl | 0.385 µM | – |
| O=C(Nc1ccc2c(c1)ncn2Cc1ccccc1)Nc1ccccc1[N+](=O)[O-] | > 5 µM | – |

From ChEMBL document CHEMBL1157161, “N-1H-benzimidazol-5-ylbenzenesulfonamide derivatives as potent hPXR agonists” (Bioorg Med Chem, 2008)
